Source: PubChem (Johns Hopkins Ion Channel Center)
Hits are enriched below; roughly 2.3% of the tested compounds scored in any of these assays.
TRPC4 act: activators of mouse TRPC4 channel | 310,000 compounds, 0.49% hits | HEK293 TRPC4beta/mu-opioid, Fluo4 calcium fluorescence; active compounds read high | Q9QUQ5 | B-score at 10 µM;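 active = B-score above 5 SD of library B-scores, and initial fluorescence ratio not above library mean plus 5 SD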;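 note: positive B-score marks a calcium rise read as TRPC4 activation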
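System – HEK293 cells stably co-expressing mouse TRPC4beta and mu-opioid receptor · Signal – Fluo4 calcium-sensitive dye fluorescence, kinetic, 1 Hz baseline · Benchmarks – buffer (low) and maximal DAMGO (high) · Read-out – B score of integrated fluorescence ratio per well · Incubation – dye loading 45 min room temperature, 110 s kinetic read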
TRPC4 PAM: allosteric potentiators of mouse TRPC4 channel. AID 2227. B-score at 10 µM. 310,000 compounds, 0.42% hits. HEK293 TRPC4beta/mu-opioid, DAMGO EC20, Fluo-4 Ca2+ flux; active compounds read high;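 active = B-score of calcium response area above 5 SD of library B-scores, with initial fluorescence ratio within 5 SD of library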
TRPC4 block: inhibitors of mouse TRPC4 channel; HEK293 TRPC4beta/mu-opioid, DAMGO-evoked Fluo4 calcium flux; active compounds read low; 300,000 compounds, 0.39% hits; Q9QUQ5; B-score at 10 µM;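 active = B-score over 3 SD under the library average, no early fluorescence shift, positive overall ratio signal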
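test system = HEK293 cells with stable TRPC4beta plus mu-opioid receptor expression | detection = Fluo4 Ca2+ flux fluorescence | read-out = integrated fluorescence ratio relative to baseline, converted to per-well B score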
TRPC6 activator: mouse TRPC6 channel activation; Q61143; HEK293-TRPC6 membrane potential dye fluorescence; active compounds read high; B-score at 10 µM; 310,000 compounds, 0.13% hits; AID 2550;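 active = B-score of the integrated fluorescence ratio above library mean plus 3 SD, and starting fluorescence ratio within library mean plus 5 SD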;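 note: higher score means more depolarization so channel activation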
TRPC6 inh: inhibitors of mouse TRPC6 channel; HEK293-TRPC6, membrane potential dye, ACh-evoked depolarization; active compounds read low; B-score at 10 µM; Q61143; 310,000 compounds, 1.1% hits; AID 2553;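 active = B-score under library mean minus 3 SD, initial fluorescence not abnormally high, positive integrated signal ratio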;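 note: B-score derived from integrated fluorescence ratio over the kinetic read; more negative B-score means stronger inhibition of depolarization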
TRPC4 sel inh 2: second selectivity test of TRPC6 inhibitors: effect on mouse TRPC4; shares compounds with TRPC6 inh; HEK293 TRPC4/MOR, membrane potential dye fluorescence; channel activated by saturating DAMGO dose; inhibition, % at 10 µM; 920 compounds, 42% hits;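 active = compounds whose fluorescence signal differed from control wells by over 3 SD, either direction, in both duplicate plates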
TRPC4 spec: mouse TRPC4 off-target activity of TRPC6 inhibitors; AID 2777; 920 compounds, 61% hits; shares compounds with TRPC6 inh; activity change, negative = inhibition, % at 10 µM; HEK293 TRPC4/mu-opioid, membrane potential fluorescence;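 active = rise or fall in signal beyond 3 SD of buffer-only wells in both replicate plates, either sign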;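 note: integrated kinetic ratio of fluorescence range over baseline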
HEK293 MPD ctr 2-1: parental HEK293 nonspecific activity of TRPC6 inhibitors, second screen | shares compounds with TRPC6 inh | parental HEK293 membrane potential dye fluorescence; maximal acetylcholine challenge after compound addition | signal change vs control, % at 10 µM | 920 compounds, 31% hits | AID 2779;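 active = membrane potential signal moving either way by over 3 SD of the maximum-effect control, in both duplicate plates, meaning non-specific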
HEK293 MPD ctr-1: parental HEK293 nonspecific activity of TRPC6 inhibitors | shares compounds with TRPC6 inh | parental HEK293 membrane potential dye fluorescence | membrane potential signal change, % at 10 µM | 920 compounds, 60% hits | AID 2780;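 active = membrane potential signal shifting up or down by more than 3 SD of buffer-only wells, on both duplicate plates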
HEK293 MPD ctr-2: counter-screen for TRPC6 modulators: effect in parental HEK293 cells; shares compounds with TRPC6 inh; membrane potential dye fluorescence; AID 488924; membrane potential signal change, % at 10 µM; 2,400 compounds, 51% hits;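 active = membrane potential signal moves up or down beyond 5 SD from buffer-only wells, on both duplicate plates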
HEK293 MPD ctr 2-2: parental HEK293 nonspecific activity of TRPC6 modulators, second screen; membrane potential dye fluorescence; after compound, maximal acetylcholine stimulation; 2,400 compounds, 14% hits; inhibition, % at 10 µM; shares compounds with TRPC6 inh;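 active = membrane potential signal drops by more than 5 SD from the mean control signal, in both duplicate plates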
TRPC4/MOR mod: mouse TRPC4 off-target activity of TRPC6 modulators; shares compounds with TRPC6 inh; HEK293 TRPC4/mu-opioid, membrane potential fluorescence; percent change from control (negative = decrease, positive = increase), % at 10 µM; 2,400 compounds, 69% hits; AID 488927;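 active = membrane potential signal moved up or down beyond 5 SD of buffer control wells, in both duplicate plates, actives on both sides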
TRPC4 ctr inh 2: mouse TRPC4 off-target activity of TRPC6 modulators, second screen; shares compounds with TRPC6 inh; HEK293 TRPC4/mu-opioid, membrane potential dye fluorescence; stimulated with maximal-effect DAMGO; inhibition, % at 10 µM; 2,400 compounds, 55% hits;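 active = drop in membrane potential signal beyond 5 SD of the control wells in both duplicate plates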;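 note: TRPC4 counter screen for TRPC6 hits run under conditions tuned for TRPC6 not TRPC4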
TRPC6 block conf: mouse TRPC6 inhibitor confirmation | AID 488960 | shares compounds with TRPC6 inh | 3,300 compounds, 43% hits | HEK293-TRPC6, membrane potential dye, ACh-evoked depolarization | inhibition, % at 10 µM;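 active = fluorescence ratio falls more than 5 SD below the full-stimulation control mean, in both duplicate runs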;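 note: integrated fluorescence ratio of peak minus minimum over baseline after agonist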
TRPC6 act conf: confirmation of mouse TRPC6 activators. shares compounds with TRPC6 inh. HEK293-TRPC6 membrane potential dye fluorescence, FDSS. activation, % at 10 µM. 2,800 compounds, 11% hits. AID 488961;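 active = ratio signal rise beyond 5 SD above unstimulated control wells' mean, seen in both duplicate runs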
A number is an active result; i = inactive; nt = no result given.

SMILES	TRPC4 act	TRPC4 PAM	TRPC4 block	TRPC6 activator	TRPC6 inh	HEK293 MPD ctr-2	HEK293 MPD ctr 2-2	TRPC4/MOR mod	TRPC4 ctr inh 2	TRPC6 block conf	TRPC6 act conf	others
COc1cccc(C2SCC(=O)N2c2ccc(C)cc2)c1OC (stereo not given)	i	i	i	i	-5.6	i	i	8.0%	i	66%	i
Cc1cccc2nc(-c3cccnc3)c(NCCC(C)C)n12	i	i	i	i	-5.53	i	i	-24.0%	83.5%	41.0%	i
Cc1c(C)n(Cc2ccccc2)c2ccc(C(=O)OCCCN(C)C)cc12	i	i	i	i	-8.5	nt	nt	nt	nt	75%	i	TRPC4 sel inh 2=34%;TRPC4 spec=i;HEK293 MPD ctr 2-1=i;HEK293 MPD ctr-1=i
Brc1ccc(Oc2ncc(CN3CCN(c4ccccc4)CC3)s2)cc1	i	i	i	i	-5.4	i	i	i	i	i	i
Cc1sc2cc3c(c(C(=O)c4ccccc4)[n+]2c1C)-c1cccc2cccc-3c12	i	i	-6	i	-8.6	nt	nt	nt	nt	i	i	TRPC4 sel inh 2=i;TRPC4 spec=-28%;HEK293 MPD ctr 2-1=i;HEK293 MPD ctr-1=-502%
Nc1ncnc2c1nc(Br)n2[C@@H]1O[C@@H]2COP(=O)(O)O[C@H]2[C@H]1O	i	i	i	i	i	nt	nt	nt	nt	nt	nt
Cc1ccc(OCc2cc(C(=O)N(C)Cc3cnn(-c4ccccc4C)c3)no2)cn1	i	i	i	i	i	nt	nt	nt	nt	nt	nt
CCN(CC)CCN(C(=O)c1ccc([N+](=O)[O-])cc1)c1nc2c(OC)cccc2s1	i	i	i	i	-6.26	i	i	-12.5%	36.0%	i	i
CC(=O)C1CCN(Cc2ccccc2)CC1	i	i	i	i	i	nt	nt	nt	nt	nt	nt
CCCC(c1nnnn1C(C)(C)C)N1CCN(C(=O)c2ccco2)CC1 (stereo not given)	i	i	i	i	i	nt	nt	nt	nt	nt	nt
CN1CCN(c2ccc(CNS(=O)(=O)c3ccccc3)cc2)CC1	i	i	i	i	i	nt	nt	nt	nt	nt	nt
CCN1CCCC1CNC(=O)C1CCN(Cc2nc(-c3cccc(Br)c3)oc2C)CC1 (stereo not given)	i	i	i	i	-8.9	nt	nt	nt	nt	i	i	TRPC4 sel inh 2=60%;TRPC4 spec=-18%;HEK293 MPD ctr 2-1=i;HEK293 MPD ctr-1=-240%
CCCC[C@@H]1CNC(=O)C(=O)N1CCc1cccc2ccccc12	i	i	i	i	i	nt	nt	nt	nt	nt	nt
COc1cc(C(Nc2ccccn2)c2c(NC(=O)c3ccco3)sc(C)c2C)cc(OC)c1OC (stereo not given)	i	i	i	i	i	nt	nt	nt	nt	nt	nt
COc1ccc(Nc2nc(N)c3ccccc3n2)c(OC)c1	i	i	-7	i	-10	-202%	86%	-42%	92%	90%	i
COc1ccc(C=O)cc1Cn1ccnc1	i	i	i	i	i	nt	nt	nt	nt	nt	nt
COCC(=O)Nc1ncc(S(=O)(=O)c2ccc([N+](=O)[O-])cc2)s1	i	i	i	i	i	nt	nt	nt	nt	nt	nt
COc1cccc(/C=C/c2nc(C#N)c(NCC(C)C)o2)c1	i	i	i	i	i	nt	nt	nt	nt	nt	nt
CCCN1CCC(=NNc2ccc(S(=O)(=O)N(CC)CC)cc2[N+](=O)[O-])CC1	i	i	i	i	-5.89	i	i	-11.0%	51.0%	46.5%	i
COc1cnc(-c2ccccn2)nc1N(C)c1ccccc1	i	i	i	i	-5.9	-59%	i	i	28%	i	i
COc1ccc(C2=NCCc3cc(OC)c(OC)cc32)cc1OC	i	i	i	i	-7.4	-410%	i	-70%	62%	63%	i
CN(C(=O)CS(=O)(=O)c1cn(CC(=O)N2CCCC2)c2ccccc12)c1ccccc1	i	i	i	i	i	nt	nt	nt	nt	nt	nt
CN(Cc1cccnc1)C(=O)CNC(=O)c1ccc(Cl)cc1Cl	i	i	i	i	i	nt	nt	nt	nt	nt	nt
CCC1CCCCN1C(=O)CCNS(=O)(=O)c1ccc2c(c1)oc(=O)n2C (stereo not given)	i	i	i	i	i	nt	nt	nt	nt	nt	nt
Cc1cccc(N2CCN(C(=O)c3ccc(N4CCCC4=O)cc3)CC2C)c1 (stereo not given)	i	i	i	i	i	nt	nt	nt	nt	nt	nt
SMILES	TRPC4 act	TRPC4 PAM	TRPC4 block	TRPC6 activator	TRPC6 inh	HEK293 MPD ctr-2	HEK293 MPD ctr 2-2	TRPC4/MOR mod	TRPC4 ctr inh 2	TRPC6 block conf	TRPC6 act conf	others
Cc1cc(N)c2cc(NC(=O)/C=C/c3ccccc3Cl)ccc2n1	i	i	i	i	-5.5	i	i	i	i	i	i
O=C(Nc1ccccc1)NC1CCN(Cc2c(F)cccc2Cl)CC1	i	i	i	i	i	nt	nt	nt	nt	nt	nt
CC(C)(C)c1cc[n+](-c2[nH]c(=O)sc2/C=N/N=C(\[O-])c2cccnc2)cc1	i	i	i	i	i	nt	nt	nt	nt	nt	nt
COc1ccc2nc(SCC(=O)C(C)(C)C)[nH]c2c1	i	i	i	i	i	nt	nt	nt	nt	nt	nt
Cc1cccn2cc(-c3c[nH]c4ccccc34)nc12	i	i	-6	i	-6.65	-113.0%	i	-27.5%	70.5%	68.5%	i
Fc1ccc(-c2[nH]ncc2CN(CC2CCC2)CC2CCCO2)c(F)c1 (stereo not given)	i	i	i	i	i	nt	nt	nt	nt	nt	nt
COc1ccccc1OCCCC(=O)Nc1nnc(C2CCCO2)s1 (stereo not given)	i	i	i	i	i	nt	nt	nt	nt	nt	nt
